Holding throughout (type): functional
Holding throughout (settings): Mus musculus

The test system of experiment [1] is L1210. As to the kind of experiment: Compound was evaluated for the ability to inhibit L1210 tumor cell growth a concentration of 10 uM. The essentials: (§1)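 L1210 cells seeded at 0.15 × 10^5 cells/mL in Fisher's medium with 10% heat-inactivated horse serum. Drug exposure was continuous for 48 h, and cell number was counted with a Coulter counter. Percent inhibition was calculated relative to untreated control cultures, which reached 4.5 × 10^5 cells/mL.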

Experiment [2] concerns L1210. Nature of the experiment: Compound was evaluated for the ability to inhibit L1210 tumor cell growth a concentration of 100 uM. In outline:
as §1

For experiment [3], the system named is L1210. Nature of the experiment: Compound was evaluated for the ability to inhibit L1210 tumor cell growth a concentration of 1000 uM. In outline:
as §1

The subject of experiment [4] is L1210. As to the kind of experiment: Compound was evaluated for the ability to inhibit L1210 tumor cell growth a concentration of 1 uM. In outline:
as §1

As a reminder, the inhibition is the relative decrease from the control value, in per cent.

The molecule `Nc1ccn([C@@H]2C=C(CO)[C@@H](O)[C@H]2O)c(=O)c1` returned an inhibition at 10 µM in the experiment on L1210 [1] of 0%. In the experiment on L1210 [2], this molecule returned an inhibition at 100 µM of 0%. The molecule also had an inhibition at 1000 µM with L1210 [3] of 15%. The molecule also returned an inhibition at 1 µM with L1210 [4] of 0%.

In the case of `Nc1ccn([C@@H]2C=C(CO)[C@@H](O)[C@H]2O)c(=O)n1`, in the experiment on L1210 [1], the inhibition at 10 µM worked out at 93%. Also, in the experiment with L1210 [2], the inhibition at 100 µM is 93%. Moreover, the inhibition at 1 µM in the experiment on L1210 [4] is 93%.

For the molecule `O=c1cc(O)ccn1[C@@H]1C=C(CO)[C@@H](O)[C@H]1O`, the inhibition at 10 µM in the experiment with L1210 [1] was determined as 45%. At 100 µM the inhibition in the experiment with L1210 [2] was 66%. The inhibition at 1000 µM in the experiment on L1210 [3] was determined as 75%. The molecule also gave an inhibition at 1 µM in the experiment on L1210 [4] of 8%.

The record behind these values is ChEMBL document CHEMBL1125812, “Synthesis of two cyclopentenyl-3-deazapyrimidine carbocyclic nucleosides related to cytidine and uridine” (1991).
